ChEMBL document CHEMBL1795311, “Synthesis, antiproliferative activity, and mechanism of action of a series of 2-{[(2E)-3-phenylprop-2-enoyl]amino}benzamides” (Eur J Med Chem, 2011)
The source made the active and inactive calls. The rule behind the calls is not given here.

Experiments:
NCI-H522 = assay: Growth inhibition of human NCI-H522 cells after 48 hrs by SRB assay; type: functional; details: NCI-H522, 48 h
In short: (§1)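 NCI DTP panel cells grown in RPMI 1640 with 5% FBS and 2 mM L-glutamine, preincubated 24 h, then given five concentrations (10-fold or ½-log dilutions from DMSO stock) for 48 h at 37 °C. Cells fixed with TCA, stained with SRB, absorbance read at 515 nm, with time-zero plates as reference.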

HCC 2998 = assay: Growth inhibition of human HCC2998 cells after 48 hrs by SRB assay; type: functional; details: HCC 2998, 48 h; in short: as §1
MDA-MB-435 = assay: Growth inhibition of human MDA-MB-435 cells after 48 hrs by SRB assay; type: functional; details: MDA-MB-435, 48 h; in short: as §1
RXF 393 = assay: Growth inhibition of human RXF393 cells after 48 hrs by SRB assay; type: functional; details: RXF 393, 48 h; in short: as §1
NCI/ADR-RES = assay: Growth inhibition of human NCI/ADR-RES cells after 48 hrs by SRB assay; type: functional; in short: as §1
MDA-MB-468 = assay: Growth inhibition of human MDA-MB-468 cells after 48 hrs by SRB assay; type: functional; details: MDA-MB-468, 48 h; in short: as §1
K562 [1] = assay: Growth inhibition of human K562 cells after 48 hrs by SRB assay; type: functional; details: K562, 48 h; in short: as §1
T47D = assay: Growth inhibition of human T47D cells after 48 hrs by SRB assay; type: functional
In short: (§2)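 Run by the NCI Developmental Therapeutics Program: cells in RPMI 1640 with 5% FBS and 2 mM L-glutamine, plated at 5000–40,000 cells/well and grown 24 h before dosing. Drug (DMSO stock) given at five concentrations for 48 h at 37 °C, 5% CO2. Adherent cells fixed with cold TCA, stained with 0.4% SRB and read at 515 nm. GI50, TGI and LC50 taken from the time-zero, control and treated absorbances.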

CCRF-CEM = assay: Growth inhibition of human CCRF-CEM cells after 48 hrs by SRB assay; type: functional; in short: as §1
HCT-15 = assay: Growth inhibition of human HCT15 cells after 48 hrs by SRB assay; type: functional; details: HCT-15, 48 h; in short: as §1
TK-10 = assay: Growth inhibition of human TK10 cells after 48 hrs by SRB assay; type: functional; details: TK-10, 48 h; in short: as §2
BT-549 = assay: Growth inhibition of human BT549 cells after 48 hrs by SRB assay; type: functional; details: BT-549, 48 h; in short: as §1
EKVX = assay: Growth inhibition of human EKVX cells after 48 hrs by SRB assay; type: functional; in short: as §1
SK-OV-3 = assay: Growth inhibition of human SKOV3 cells after 48 hrs by SRB assay; type: functional; details: SK-OV-3, 48 h; in short: as §2
Bos taurus [2] = species: Bos taurus; assay: Inhibition of purified bovine brain tubulin microtubule assembly up to 40 uM
In short: (§3)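 Purified bovine brain tubulin. Reaction mixtures preincubated at 30 °C without GTP, chilled on ice, then given 0.4 mM GTP at 0 °C. Temperature jumped to 30 °C and held 20 min while turbidity was followed spectrophotometrically. Maximal rate and extent of assembly compared with a control run in the same experiment. Concentrations tested up to 40 μM.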

K562 [3] = assay: Cell cycle distribution in human K562 cells assessed as decrease in accumulation at G0/G1 phase at 1 to 4 uM after 24 hrs by flow cytometry; type: functional, cell-based
In short: (§4)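 K562 exposed 24 h to 1, 2 or 4 μM. Washed cells resuspended in hypotonic propidium iodide (50 μg/ml in 0.1% sodium citrate plus 0.03% NP-40), incubated 30 min. DNA-content histograms acquired by flow cytometry give the G0–G1, S and G2-M fractions.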

Mus musculus = assay: Toxicity in non-tumorated mouse at 400 mg/kg; type: organism-based; design: dose 400 mg/kg; details: in vivo
In short: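 Run by the NCI in vivo toxicity assay in non-tumored mice, at a dose of 400 mg/kg.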

PtK2 [4] = assay: Inhibition of tubulin polymerization in Potorous tridactylus PtK2 cells assessed as microtubule disruption at 10 uM after 24 hrs by immunofluorescence microscopy; type: cell-based
In short: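 PtK2 (Potorous tridactylis kidney) cells treated 24 h at 37 °C at 10 μM. Then fixed and stained directly with Cy3-anti-β-tubulin and FITC-anti-β-actin monoclonal antibodies and imaged by epifluorescence microscopy. Combretastatin A-4 (1 μM) and latrunculin A (1 μM) used as references.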

Bos taurus [5] = species: Bos taurus; assay: Inhibition of purified bovine brain tubulin polymerization by turbidimetry; in short: as §3
K562 [6] = assay: Cell cycle distribution in human K562 cells assessed as increase in accumulation at G2/M phase at 1 to 4 uM after 24 hrs by flow cytometry; type: functional, cell-based; in short: as §4
K562 [7] = assay: Cell cycle distribution in human K562 cells assessed as blocked at M phase at 1 uM after 24 hrs by ethidium bromide/acridine orange staining (reference value: 1%); type: functional
In short: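 K562 exposed to 1 μM for 24 h, then stained with ethidium bromide and acridine orange. The percentage of cells arrested in mitosis was scored morphologically; untreated cells served as control.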

K562 [8] = assay: Induction of apoptosis in human K562 cells assessed as induction in morphological alterations at 2 uM after 24 hrs ny phase contrast invertoscope; type: functional, cell-based
In short: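 Living K562 cells in culture medium, exposed 24 h to 2, 5 or 10 μM or left untreated, then viewed by phase contrast invertoscope at 40× magnification for morphologic alterations.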

K562 [9] = assay: Induction of apoptosis in human K562 cells assessed as accumulation of hypodiploid nuclei after 48 hrs by FITC- conjugated annexin-V/propidium iodide based flow cytometry; type: functional, cell-based; details: K562, 48 h
In short: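 K562 cells treated with various concentrations for 48 h. Apoptosis scored as the percentage of hypodiploid nuclei in the sub-G0–G1 peak after hypotonic propidium iodide staining (50 μg/ml in 0.1% sodium citrate, 0.03% NP-40, 30 min), measured by flow cytometry. Annexin-V-FITC/PI staining, 15 min at 20 °C, also read by flow cytometry. Mean ±SE shown.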

PtK2 [10] = assay: Binding affinity to actin in Potorous tridactylus PtK2 cells at 10 uM; type: cell-based
In short: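 PtK2 (Potorous tridactylus kidney) cells treated 24 h at 37 °C, then fixed and stained by direct immunofluorescence with Cy3-anti-β-tubulin and FITC-anti-β-actin monoclonals. Microtubule and microfilament networks were examined by epifluorescence microscopy.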

| GI50 (NCI-H522) [nM] | GI50 (HCC 2998) [nM] | GI50 (K562 [1]) [nM] | GI50 (T47D) [nM] | GI50 (CCRF-CEM) [nM] | GI50 (HCT-15) [nM] | GI50 (BT-549) [nM] | GI50 (SK-OV-3) [nM] | Compound | GI50 (RXF 393) [nM] | GI50 (TK-10) [nM] | GI50 (EKVX) [nM] | also measured |
| --- | --- | --- | --- | --- | --- | --- | --- | --- | --- | --- | --- | --- |
| 2080 | 487 | 845 | 3360 | 2960 | 2130 | 3190 | 2300 | NC(=O)c1cc(Cl)ccc1NC(=O)/C=C/c1ccccc1 | 1710 | 5510 | 2830 | GI50 (MDA-MB-435): 492 nM; GI50 (NCI/ADR-RES): 2240 nM; GI50 (MDA-MB-468): 1170 nM |
| 303 | 1250 | 920 | 857 | 341 | 586 | 9470 | 744 | NC(=O)c1cc(I)ccc1NC(=O)/C=C/c1ccccc1 | 3020 | 3150 | 734 | Activity (Bos taurus [2]): inactive; Activity (K562 [3]): Active; Activity (Mus musculus): Non-toxic; Activity (PtK2 [4]): Active; Activity (Bos taurus [5]): Active; Activity (K562 [6]): Active; Activity (K562 [7]): 35%; Activity (K562 [8]): Active; AC50 (K562 [9]): 3700 nM; Activity (PtK2 [10]): Active |
